High-throughput results deposited in PubChem BioAssay by several laboratories.
TLR9-MyD88 block = inhibitors of TLR9-MyD88 association in cells, primary screen, cell-based, CHO, BLA complementation, fluorescence | CCF4 FRET ratio | inhibition, % at 4.98 µM | hit rate 0.21% among 340,000 | AID 504734, 2011;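 active = inhibition above the mean over all tested compounds plus 3 SD, cut at about 21% in these data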;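 also: 0% = DMSO only wells and 100% = clavulanate BLA inhibitor control wells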
NOD2 RIPK2 PPI = NOD2-RIPK2 binding disruptors in cells, primary screen, fluorescence, CHO cells, BLA complementation; hit rate 0.38% among 360,000; inhibition, % at 4.98 µM; Receptor-interacting serine/threonine-protein kinase 2 (Homo sapiens), O43353; CCF4 ratio; in the data active = inhibition above about 21%;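 also: 0% = vehicle only and 100% = reference blocker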
Target sequence (O43353 whole entry, looked up): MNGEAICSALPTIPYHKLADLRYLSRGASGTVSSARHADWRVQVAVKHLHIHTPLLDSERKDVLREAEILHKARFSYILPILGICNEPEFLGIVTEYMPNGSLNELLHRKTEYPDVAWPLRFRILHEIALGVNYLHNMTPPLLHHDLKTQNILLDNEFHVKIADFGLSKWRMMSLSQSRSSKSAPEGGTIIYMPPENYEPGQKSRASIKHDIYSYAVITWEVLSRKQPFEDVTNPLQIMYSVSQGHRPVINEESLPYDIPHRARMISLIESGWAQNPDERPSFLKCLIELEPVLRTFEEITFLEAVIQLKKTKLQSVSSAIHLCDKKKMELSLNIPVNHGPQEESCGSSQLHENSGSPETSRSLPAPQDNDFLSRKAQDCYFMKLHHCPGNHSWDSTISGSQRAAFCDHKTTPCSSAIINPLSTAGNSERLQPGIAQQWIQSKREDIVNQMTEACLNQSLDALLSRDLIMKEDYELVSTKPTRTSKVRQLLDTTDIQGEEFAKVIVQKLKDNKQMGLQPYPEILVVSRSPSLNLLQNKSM
CHOP inhibitor = inhibitors of CHOP promoter induction, primary screen, cell-based, unfolded protein response, luciferase reporter; CHO-K1 CHOP-promoter luciferase, tunicamycin-induced, 15-18 h; inhibition, % at 10 µM; hit rate 3.8% among 220,000;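 active = compounds that reduced the stress-induced luciferase reporter signal by more than about 70% of percent inhibition, limit read from the data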;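 also: 0% = tunicamycin plus vehicle and 100% = wells without tunicamycin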
UPR XBP1 act = activators of adaptive XBP1 UPR arm, primary screen, cell-based, CHO-XBP1 luciferase reporter, luminescence, uHTS | IRE1-XBP1 UPR activation; percent of tunicamycin response, DMSO as zero | activation, % at 20 µM | hit rate 0.33% among 330,000;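 active = versus positive control, 20 µM dose yields 30% or more activation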;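 also: 100% = tunicamycin at 10 µg/mL and 0% = DMSO only wells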
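Material: CHO cell line with stable XBP1 luciferase reporter; schedule: 16-18 h cell attachment at 37 °C, then 6 h compound exposure; signal: glow luminescence from Steady-Glo reagent; medium: serum-containing F12 medium, 10% FBS; benchmarks: tunicamycin 10 µg/mL and vehicle-only wells; read-out: percent activation relative to tunicamycin reference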
UPR CHOP act = activators of apoptotic CHOP UPR arm, primary screen, cell-based, CHO-CHOP luciferase reporter, luminescence, uHTS; activation, % at 10 µM; hit rate 0.34% among 330,000; UPR activation; percent of tunicamycin response over DMSO baseline;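 active = at 10 µM dose, activation of 40% or more, normalized to positive control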;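 also: 100% = tunicamycin at 10 µg/mL and 0% = DMSO alone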
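Dosing – one dose, 10 µM in 0.5% DMSO · System – CHO-CHOP cells, stable luciferase reporter of PERK-eIF2a-CHOP signalling · Input – 500 cells/well · Control set – tunicamycin 10 µg/mL final as positive, DMSO-only wells as negative · Timing – 6 h compound treatment, 37 °C · Measure – % activation vs tunicamycin · Technique – luminescence read with Steady-Glo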
TLR4 MyD88 comp = inhibitors of TLR4-MyD88 association in cells, primary screen, cell-based, HeLa CL3-4, BLA complementation, FRET ratio; inhibition, % at 8.4 µM; hit rate 0.18% among 200,000; HeLa CL3-4 TLR4/MyD88 BLA complementation; in the data active = inhibition above about 25%;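 also: 0% = vehicle and 100% = reference inhibitor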
CHOP confirm = retest of CHOP induction inhibitors, confirmation, cell-based; CHO-CHOP promoter luciferase reporter, tunicamycin-induced, luminescence; AID 504437, 2011; inhibition, % at 10 µM; shares compounds with CHOP inhibitor; hit rate 45% among 2,100;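 active = mean of three repeat readings of reporter signal inhibition above a set limit, cut at about 70% in these data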;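 also: 0% = tunicamycin plus vehicle and 100% = wells lacking tunicamycin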
* hit, by the source's call; x = no result shown. Shown is part of a subset that was picked to be rich in hits.

SMILES	TLR9-MyD88 block	NOD2 RIPK2 PPI	CHOP inhibitor	UPR XBP1 act	UPR CHOP act	TLR4 MyD88 comp	CHOP confirm
Clc1ccc(/C=C\c2nccc3c2[nH]c2ccccc23)cc1	-73.5	-56.7	0.2	x	x	-106.6	x
COc1ccc(S(=O)(=O)N(C)C[C@@H]2OCc3cn(nn3)CCCC(=O)N([C@@H](C)CO)C[C@H]2C)cc1	2.5	-6.1	x	x	x	x	x
COc1ccc(OC)c(NC(=O)c2cc(-c3cc(Cl)ccc3O)n[nH]2)c1	-1.9	4.7	103.4*	13.4	4.3	3.2	35.4
CC(NC(=O)c1ccc(CS(C)(=O)=O)cc1)c1cccc2ccccc12 (centres undefined)	2.2	-2.7	x	-1.9	-0.2	x	x
CCCCCCCCN1C(=O)[C@H](CC(=O)N2CCCCC2)C[C@@]2(C(=O)OC)CC(C)(C)CC=C12	x	-7.9	x	x	x	x	x
CCc1noc(C)c1C(=O)NCCc1ccc(Cl)cc1	-1.1	-6.7	x	1.1	1.2	x	x
Oc1ccccc1-n1c(-c2ccccc2)ccc1-c1ccccc1	1.2	8.9	104.5*	3.5	0.7	x	118.6*
CSC(SC)=C(C#N)C(=O)c1ccccc1	-10.0	1.4	106.7*	-8.3	38.6	x	102.0*
COc1ccc(CN(C)C2c3ccccc3-c3ccccc32)cc1	11.1	-0.7	106.1*	-2.4	0.1	-0.8	4.8
COc1ccc(C=C(C#N)c2ccc(OC)cc2)cc1	9.3	-1.0	x	x	x	x	x
Cc1ccc(Sc2ccc(/C=N/O)cc2[N+](=O)[O-])cc1	4.1	8.5	101.4*	-1.1	-2.0	-7.3	20.3
CCN1CCN(CC(=O)Nc2ccc(Cl)c(S(=O)(=O)N(C)C)c2)CC1	-3.5	-11.3	8.5	-1.8	-0.7	-6.7	x
COc1ccccc1C(=O)NC1CCN(C(=S)NCCc2ccccc2)CC1	14.7	-7.5	-0.3	-1.8	0.9	-5.4	x
COCCCN1C(=O)c2ccc(C(=O)OCC(=O)N3CCN(c4ccccc4)CC3)cc2C1=O	4.0	-7.1	x	-2.0	-1.0	x	x
NC(=O)C1CCN(C(=O)OCc2ccccc2)CC1	-0.2	7.9	-6.0	-1.6	-0.7	4.2	x
C#CCSc1nncn1C(=O)/C=C/c1ccccc1	x	x	105.0*	1.0	5.4	2.5	-7.9
CCCCn1nnnc1C(c1ccccc1)N1CCN(c2ccc(C)cc2)CC1 (centres undefined)	x	8.2	x	x	x	x	x
C/C(=N/NC(=O)Nc1ccccc1)c1ccc(C)cc1	-8.2	-9.9	62.1	0.9	3.7	-10.3	x
c1ccc(-c2csc(NC3CCCCC3)n2)cc1	0.0	-6.5	x	-0.5	7.8	x	x
CCOC(=O)C1(CCc2ccccc2)CCN(C(=O)Cc2nonc2C)CC1	-1.9	-19.1	103.3*	3.7	3.9	-2.5	-37.7
CCCNC(=O)CSCc1nc(-c2ccc(SC)cc2)oc1C	-1.5	-3.9	40.0	-2.0	-4.6	4.8	x
CC(C)(C)OC(=O)NCCCCCc1nnc(SCC(=O)Nc2cccc(Cl)c2)o1	-7.8	7.1	56.3	-3.6	-2.1	2.5	x
COc1cccc(CNC(=O)c2ccccc2SCC(=O)N2CCCC2)c1	-0.5	-8.6	x	-0.9	-0.2	x	x
CC1(c2ccccc2)CC(C)(C)n2c(O)c(C3=NC(=S)NC3=O)c3cccc1c32 (centres undefined)	-9.4	8.1	103.9*	19.1	1.9	x	109.4*
COc1ccc(NC(=O)c2cc3cccc(OC)c3oc2=Nc2ccc(C(=O)O)cc2)cc1OC	-2.7	-2.2	102.9*	x	x	-0.5	110.2*
SMILES	TLR9-MyD88 block	NOD2 RIPK2 PPI	CHOP inhibitor	UPR XBP1 act	UPR CHOP act	TLR4 MyD88 comp	CHOP confirm
CCn1c(=O)c(C(=O)NNS(=O)(=O)c2ccc(Br)cc2)c(O)c2ccccc21	-5.5	-0.3	105.3*	-0.1	0.4	-24.1	67.5
COc1cc2c(cc1/C=C1/NC(=O)N(CC(=O)Nc3ccccc3)C1=O)OCO2	-7.1	2.2	102.2*	-0.7	-1.0	13.0	20.7
Cc1cc(/C(=N/O)C(C)(C)NO)ccc1Cl	-8.1	-7.1	101.8*	2.0	0.3	-9.5	-76.2
C(=N\Nc1nc(N2CCCCC2)nc(N2CCCCC2)n1)/c1c[nH]c2ccccc12	-20.4	-6.8	100.8*	1.5	5.7	8.4	42.2
COc1cc(-c2nc3c(c(C)nn3-c3ccccc3)c3cc(OC)c(OC)cc23)ccc1O	-6.0	-8.7	99.2*	12.7	2.7	-2.2	82.8*
O/N=C/c1cc(Cl)ccc1OCc1cccc2ccccc12	x	x	112.7*	4.0	3.2	-24.6	30.8
Cc1sc(NC(=O)c2ccco2)c(C(c2ccc(F)cc2)N2CCN(C)CC2)c1C (centres undefined)	-4.9	5.9	39.0	0.6	1.1	13.5	x
CCc1nc2ccc(C(=O)NCCCN3CCCC3=O)cn2c1N(CC)CCOC	x	-2.3	x	x	x	x	x
CCOc1cccc(-c2nnc3sc(C4CCCCC4)nn23)c1	1.6	9.1	55.9	3.9	0.2	-5.0	x
Cc1occc1C(=O)Nc1cccc(C(F)(F)F)c1	12.7	5.7	47.7	0.1	0.4	-3.0	x
Cc1cc(O)c(NC(=S)NC(=O)c2ccc(-c3ccc(Cl)cc3)o2)cc1C	-2.1	-5.5	105.2*	-2.7	1.6	4.2	113.4*
O=C(Nc1cc(Cl)ccc1-n1cncn1)C1CC1	-3.6	-3.2	x	-1.8	1.6	x	x
CN(C)c1cc(Nc2ccc(O)cc2)c([N+](=O)[O-])c2nonc12	-5.2	-1.2	5.2	5.6	0.4	x	x
Cc1ccc(-c2nc3cc(N)ccc3o2)cc1	2.5	10.6	101.5*	-1.8	-1.2	-2.1	59.5
C=CCn1c(SCC(=O)c2[nH]c(C)c(C(=O)OCC)c2C)nc2scc(-c3ccc(OC)c(OC)c3)c2c1=O	2.7	-2.8	105.6*	x	x	2.2	50.2
O=C(Nc1cccc(O)c1)C(Cc1ccccc1)N1C(=O)c2cccc3cccc(c23)C1=O (centres undefined)	1.4	-4.5	109.2*	4.1	-1.5	-18.9	25.1
CCCCC(CC(O)COCC(C)C)C(=O)NN (centres undefined)	2.4	-1.5	-21.7	-1.7	0.7	11.7	x
